# UHRF1 MBD2 ctr – UHRF1 methylated DNA binding inhibitors, primary screen, counter-screen for MBD2 inhibitor project, biochemical, TR-FRET, human UHRF1, single concentration | E3 ubiquitin-protein ligase UHRF1 (Homo sapiens), Q96T88 | UHRF1 binding to methylated oligo | inhibition, % at 4.4 µM | 370,000 tested, 0.75% active;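 further: UHRF1 SRA domain binding a hemimethylated CpG hairpin DNA probe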
# HCV core dimer – inhibitors of HCV core protein dimerization, primary screen, biochemical, TR-FRET, high-throughput; TR-FRET GST/Flag-core106 dimerization, 1536-well; inhibition, % at 5 µM; 300,000 tested, 0.33% active; AID 1899, 2009;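 active means inhibition above the mean of all tested compounds plus 3 SD, set per screening campaign, cut at about 45% in these data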
#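 Assay system: tagged HCV core106 pair (GST and Flag); medium: KF-containing HEPES buffer, pH 7.45, DTT, CHAPS, BSA; also added: Eu donor and XL665 acceptor anti-tag antibodies; dosing: 5 µM single dose; timing: compound-protein-antibody incubation 4 h at 22.5 °C; signal: TR-FRET 671 and 617 nm emission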
# LEDGF integ inh – blockers of LEDGF/p75-dependent integrase strand transfer – biochemical, TR-FRET, high throughput, primary screen | inhibition, % at 3.7 µM | 370,000 tested, 0.64% active | TR-FRET IN-LEDGF/p75 DNA integration, Eu/Cy5 | HIV-1 integrase (with human LEDGF/p75);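 active means inhibition above the screen-wide mean plus 3 SD, cut at about 13% in these data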;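 further: signal is the Cy5 over europium emission ratio at 671 and 618 nm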
# TDP2 inh – human TDP2 enzyme inhibitors, primary screen, biochemical, epi absorbance, recombinant enzyme. Tyrosyl-DNA phosphodiesterase 2 (Homo sapiens), O95551. T5PNP hydrolysis, p-nitrophenol absorbance 415 nm. inhibition, % at 12.8 µM. 370,000 tested, 0.34% active. AID 720702, 2013;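 active means inhibition above the mean of all tested compounds plus 3 SD, set per campaign, cut at about 25% in these data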
#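 Test system: human TDP2 enzyme; Input: 120 nM TDP2 per well; Buffer or medium: Mg2+-containing Tris-HCl buffer, pH 7.5; Reagent: 5 mM T5PNP; Dosing: 12.8 µM single point, 1% DMSO; Incubation: reaction 2 h, 37 °C; Detection: p-Nitrophenol epi absorbance; Read-out: % inhibition relative to enzyme-containing and enzyme-free wells; Replicates: single well per compound.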
# MBD2 inh – inhibitors of MBD2 binding to methylated DNA, primary screen, biochemical, TR-FRET, DNA-binding domain, human; Methyl-CpG-binding domain protein 2 (Homo sapiens), Q9UBB5; MBD2 binding to methylated oligonucleotide; 370,000 tested, 0.31% active; inhibition, % at 4.4 µM; in the data active means inhibition above about 13%
# Target sequence (Q9UBB5 whole entry, looked up, the tested form may be a part): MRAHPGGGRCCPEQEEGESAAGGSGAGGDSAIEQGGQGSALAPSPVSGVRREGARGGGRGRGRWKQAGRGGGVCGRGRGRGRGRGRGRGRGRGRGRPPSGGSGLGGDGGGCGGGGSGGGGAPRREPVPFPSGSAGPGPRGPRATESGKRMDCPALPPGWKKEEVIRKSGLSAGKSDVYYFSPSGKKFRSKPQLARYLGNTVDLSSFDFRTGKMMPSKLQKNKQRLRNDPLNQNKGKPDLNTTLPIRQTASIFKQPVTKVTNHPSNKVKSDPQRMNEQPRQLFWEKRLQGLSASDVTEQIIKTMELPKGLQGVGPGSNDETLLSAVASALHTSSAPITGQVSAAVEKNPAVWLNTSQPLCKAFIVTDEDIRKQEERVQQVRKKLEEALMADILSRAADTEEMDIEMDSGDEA
# UHRF1 ctr MBD2 – UHRF1 methylated DNA binding inhibitors, counter-screen for MBD2 inhibitor project, biochemical, TR-FRET, human UHRF1 | shares compounds with MBD2 inh | UHRF1 binding to methylated oligonucleotide | inhibition, % at 4.4 µM | 1,000 tested, 25% active | AID 720530, 2013;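 further: UHRF1 SRA domain binding a labeled hemimethylated CpG hairpin DNA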
# MBD2 DBD conf – inhibitors of MBD2 binding to methylated DNA, confirmation, biochemical, TR-FRET, DNA-binding domain, human; shares compounds with MBD2 inh; TR-FRET MBD2-DBD binding to methylated oligonucleotide; inhibition, % at 4.4 µM; 1,000 tested, 26% active; in the data active means inhibition above about 14%
# A number is an active result; n = inactive; x = no result given. Most compounds without a hit are left out; they make up all but 1.8% or so of the library. Unless noted, no stated cut-off is given here; in the data, active means inhibition above about 21%; inactive means the rest.
SMILES,UHRF1 MBD2 ctr,HCV core dimer,LEDGF integ inh,TDP2 inh,MBD2 inh,UHRF1 ctr MBD2,MBD2 DBD conf
COC(=O)[C@]12C=CCN1[C@@H](c1ccc(OC)c(OC)c1)c1c(c3ccccc3n1S(=O)(=O)c1ccc(C)cc1)C2,n,x,n,n,n,x,x
Nn1c(SCC(=O)Nc2ccc(OCc3ccccc3)cc2)nnc1-c1cc(-c2ccccc2)n[nH]1,n,x,n,n,n,x,x
Cc1ccc(C(=O)CC(C(=O)O)n2cncn2)cc1 (configuration not stated),n,x,n,n,41.0,n,n
CC(C)(C)OC(=O)C[C@H]1C/C=C\C[C@@H](CC(=O)N[C@H](CO)Cc2ccccc2)C(=O)NC[C@H](c2ccccc2)OC1=O,n,x,n,n,n,x,x
Cc1cc(C(=O)N2CCOCC2)c(C)o1,22,n,n,n,15,n,n
CCOc1cccc(CN2CCCC(CNC(=O)c3cccc(OC)c3OC)C2)c1 (configuration not stated),n,n,n,n,16,n,n
O=C(Nc1ccc(N2CCN(Cc3ccccc3Cl)CC2)cc1)c1cccnc1,n,n,n,n,15,n,n
CCCCNC(=O)C[C@H]1C[C@@]2(C(=O)OC)C(=C[C@H](COCc3ccccc3)O[C@@H]2C)N(Cc2ccco2)C1=O,n,x,n,n,n,x,x
Cc1cc(C2=NNC(=NC3CC3)SC2)c(C)n1-c1ccccc1F,n,n,n,n,n,x,x
CCCCS(=O)(=O)N1CCC(C(=O)Oc2ccccc2OC)CC1,n,n,n,n,n,x,x
CCOC(=O)c1c(C)[nH]c(N=Nc2ccc(C)cc2C)c1C,n,n,n,n,n,x,x
CC(C)(C)c1ccc(NC(=O)COC(=O)c2ccc([N+](=O)[O-])s2)cc1,n,n,n,n,n,x,x
O=C(CN1C(=O)c2ccccc2S1(=O)=O)c1ccc(O)c(O)c1,n,n,n,n,n,x,x
O=c1[nH]c(SCCOc2ccccc2F)nc2ccccc12,23,n,n,n,14,n,n
CC1CCCCN1C(=O)CNCc1ccc(F)cc1 (configuration not stated),n,n,n,n,36.8,n,n
CC1CCCCN1C(=O)Cc1ccc(Cl)cc1 (configuration not stated),n,n,n,n,n,x,x
CN(C)[C@H]1CCN(c2ccc3c(c2)O[C@@H]2CCN(C2)S3(=O)=O)C1,n,x,n,n,18,n,n
O=S1(=O)CC2c3ccc(F)cc3CN2CN1Cc1ccccc1 (configuration not stated),n,x,n,n,n,x,x
O=c1[nH]c(=S)[nH]c2c1C(c1ccc(Br)cc1)c1c([nH]c(=S)[nH]c1=O)O2,107,n,83,53,105,104,88
COC(=O)[C@]12C[C@H](CC(=O)NCc3cccs3)C(=O)N(Cc3ccco3)C1=C[C@H](C(C)C)O[C@@H]2C1CC1,n,x,n,n,n,x,x
Cn1c(-c2ccccc2)cc(=O)n1-c1ccccc1,n,x,n,n,62,n,n
CCC(C)[C@H](NC(=O)NC1CCN(Cc2ccccc2)CC1)C(=O)OC (some centres not stated),n,n,n,n,15.1,n,n
Cc1ccc(-n2nc3c(N4CCC(C(=O)NCCc5ccco5)CC4)nnc(C)c3c2C)cc1,n,n,n,n,15.9,n,n
CCCc1cc(=O)[nH]c(SCC(=O)NC)n1,n,n,n,n,n,x,x
CCOC(=O)[C@]12CCCCC/C=C\1N(Cc1ccc(OC)cc1)C(=O)[C@H]2CC(=O)N1CCCC1,n,x,n,n,n,x,x
SMILES,UHRF1 MBD2 ctr,HCV core dimer,LEDGF integ inh,TDP2 inh,MBD2 inh,UHRF1 ctr MBD2,MBD2 DBD conf
COc1ccc(-n2c(SCC(=O)Nc3ccccc3-c3ccccc3)nnc2-c2ccccn2)cc1,n,x,n,n,n,x,x
CCOC(=O)Cn1cc(CN2CCS(=O)(=O)N(Cc3ccccc3)C(C(=O)OC)C2)nn1 (configuration not stated),n,x,n,n,14,n,n
COc1cccc(CNC(=O)C2(C)Oc3ccccc3NC2=O)c1 (configuration not stated),n,n,n,n,60.8,n,n
Cc1ccc(-c2c[n+](CC(=O)Nc3nc(-c4ccc(F)cc4)cs3)c3n2CCC3)cc1,n,n,n,n,n,x,x
CN(C)c1ccc(N2C(=O)CC(c3ccccc3)CC2=O)cc1,n,n,n,n,n,x,x
CN1CCCN(C(=O)C2CCCN(C(=O)c3ccc4c(c3)NC(=O)CS4)C2)CC1 (configuration not stated),n,x,n,n,25,n,n
O=C(NCCCN1CCOCC1)C(=O)NCc1ccc(Cl)cc1,n,n,n,n,13,n,n
Cc1ccc(S(=O)(=O)N2CCN(C(=O)c3cccn3C)CC2)cc1,n,x,n,n,n,x,x
Cc1ccc(C)c(NC(=O)Cn2nc(C)c3ccccc3c2=O)c1,n,n,n,n,16.6,n,n
C=CC[C@H]1c2ccccc2[C@H]2N3N=Cc4ccccc4[C@H]3[C@H](CCCC)C(=O)N2N1C(=O)NCc1ccccc1,n,x,n,n,n,x,x
O=C(N1CCOCC1)N1CC[C@H]2[C@H](CCCN2Cc2ccccc2)C1,n,x,n,n,n,x,x
CS(=O)(=O)N(CC(=O)Nc1cccc([N+](=O)[O-])c1)c1ccccc1,n,n,n,n,n,x,x
COc1ccc(-c2nnc(SCC(=O)N/N=C\C=C/c3ccco3)n2-c2ccc(C)cc2)cc1,n,x,n,n,n,x,x
COc1ccc(-c2oc3ncnc(NCCCN(C)C)c3c2-c2ccc(OC)cc2)cc1,n,n,n,n,15.1,n,n
CCC[C@H]1[C@@H](NC(=O)C#Cc2ccccc2)CC[C@@]23CCCN2C(=O)CCC[C@@H]13,n,x,n,n,n,x,x
Cc1ccc(S(=O)(=O)N(C)C)cc1NC(=O)CCc1ccccc1,n,n,n,n,20.5,n,n
CCCc1c(C)[nH]c2ccc(C(=O)O)cc2c1=S,77.5,x,n,n,24.7,37.9,23.3
Cc1ccc(C=Nn2c(-c3n[nH]c4c3CCC4)n[nH]c2=S)o1,n,x,n,n,n,x,x
CCOc1ccc(NC(=O)NN2C(C)CCCC2C)cc1 (configuration not stated),n,x,n,n,102,n,n
CCN(CC)C(=O)c1cc2c(=O)c3cc(F)ccc3oc2nc1C,n,n,n,n,19,n,n
O=C(Nc1ccc(N2CCCCC2)cc1)c1cccnc1,n,n,n,n,n,x,x
Cc1ccc2cccc(OCc3cccc([N+](=O)[O-])c3)c2n1,n,n,n,n,n,x,x

# Source: PubChem BioAssay (The Scripps Research Institute Molecular Screening Center)
